Source: PubChem BioAssay (several laboratories)
An excerpt weighted towards active compounds, which were near 5.1% of everything screened.
STAT3 act: increases IL-6 driven STAT3 reporter signal; U3A cells, IL-6 STAT3-luciferase reporter, luminescence; 100% = signal with IL-6 EC80 alone; AID 871; activation (% of control), % at 5.6 µM; hit rate 0.91% among 190,000;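 active means activation above the screen-wide mean of compound activation plus 3 SD, cut at about 130% in these data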
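Assay system – human STAT1-deficient U3A cells with stable STAT3-luciferase reporter · Also added – IL-6 (33 ng/mL) · Schedule – compound 1 h, then IL-6 6 h at 37 °C · Technique – reporter luminescence signal · Evaluation – % activation versus median of IL-6-stimulated wells · Benchmarks – IL-6-only wells as 100% reference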
APP 5'UTR act: activates APP 5'UTR luciferase reporter. hit rate 1% among 190,000. activation, % at 2 µM. SH-SY5Y APP 5'UTR luciferase reporter, luminescence; zero percent = DMSO vehicle wells. AID 1276;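 active means activation above a set limit, based on mean plus 3 SD of controls, cut at about 140% in these data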
STAT3 blocker: inhibitors of IL-6 induced STAT3 signaling; U3A cells, IL-6 STAT3-luciferase reporter, luminescence; host cell line lacks STAT1; inhibition, % at 5.5 µM; hit rate 0.89% among 190,000; AID 862;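 active means inhibition above the mean inhibition across all screened compounds plus 3 SD, cut at about 44% in these data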
NF-kB expr up: compounds increasing NF-kB expression in human neuronal cells. fold change at 12.5 µM. hit rate 1.6% among 190,000. NF-kB reporter expression; active compounds read high; in the data active means fold change above about 3.3
STAT1 act: activators of IFN-gamma induced STAT1 signaling | NIH 3T3 STAT1-luciferase reporter, luminescence; 100% = IFN-gamma alone, no compound | AID 932 | hit rate 2.6% among 200,000 | activation (% of control), % at 5.5 µM;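 active means activation above the screen-wide mean activation plus 3 SD, cut at about 130% in these data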
STAT1 inh: reduces IFN-gamma driven STAT1 reporter signal; NIH 3T3 STAT1-luciferase reporter, luminescence; inhibition, % at 5.5 µM; hit rate 0.35% among 200,000;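 active means inhibition above a set limit, the mean inhibition across all tested compounds plus 3 SD, cut at about 34% in these data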
Each line names hits and unclear results; the compound was inactive in the other large screens.

COc1cnc(-c2ccccc2)[nH]c1=O	none
Cc1ccc(NC(=O)n2ccc(-c3ccc(-n4ccnc4)cc3)n2)cc1	STAT1 act 135
Cc1ccc(C2=N/C(=C\N3CCCCC3)C(=O)O2)cc1	STAT1 act 142
Cc1ccccc1NC(=O)/C=C/c1cccs1	STAT1 act 129 (no result: NF-kB expr up)
Clc1cccc(CSc2ccc(-c3ccco3)nn2)c1	none
CCCOC(=O)c1ccc(NC(=O)CC(C)(C)C)cc1	NF-kB expr up 5.53, STAT1 act 144.2
CC(=O)c1c(C)[nH]c(C(=O)Nc2nccs2)c1C	STAT1 act 133
N/C(=N\OCc1ccccc1)c1nonc1N	STAT1 act 129
CSc1ccccc1C(=O)NCc1ccccc1C	none
COc1cccc(NC(=O)NC(C)C2CC3CCC2C3)c1 (configuration not stated)	none
c1ccc(COc2ccc(OCCN3CCCCC3)cc2)cc1	none
CCc1cc(C(=O)Nc2ccccc2)cs1	NF-kB expr up 3.74, STAT1 act 134.8
COc1ccc(OCC(=O)N/N=C2/C=C(C)CC2)cc1	none
CCOC(=O)Cc1nc2ccccc2o1	none
O=C(O)CCCN1C(=O)/C(=C\c2ccco2)SC1=S	none
O=c1[nH]c(Nc2ccc3c(c2)OCCO3)nnc1Cc1ccccc1	none
Cc1ccc2nc(SC(C)C(=O)N3CCOCC3)[nH]c2c1 (configuration not stated)	STAT1 act 145.8
CCOc1ccc2nc(NC(=O)CSc3ccccc3)sc2c1	none
COc1ccc(C(=O)Nc2c(C)csc2C(=O)O)cc1	none
COc1cccc(-c2nnc3n2N=C(c2cc(OC)ccc2OC)CS3)c1	none
Cc1ccc(CCNC(=O)c2nnn(-c3cc(C)cc(C)c3)c2N)cc1	none
CN1/C(=C\C(=O)c2cccs2)C(C)(C)c2ccccc21	none
CC(C)c1ccc(/C=C/c2ccc(=O)n(C)n2)cc1	NF-kB expr up 7.47, STAT1 act 130.8
CCN(CC)C(=O)Oc1ccc2c(=O)c(-c3ccccc3)coc2c1	NF-kB expr up 4.6
Cc1ccc2nc(-c3ccc(NS(=O)(=O)c4ccccc4)cc3)sc2c1	none
Cc1ccc(C(=O)Nc2ncc(C)s2)o1	STAT1 act 135
COc1ccc(/C=N/NC(=O)COc2cc(C)cc(C)c2)cc1COC(C)=O	none
CCOC(=O)C1C(c2cccs2)NC(=O)N(C)C1(O)C(F)(F)F (configuration not stated)	none
CC(=O)NC(=S)Nc1ccc2oc(-c3cc(F)c(F)cc3Cl)nc2c1	APP 5'UTR act 170.2
O=C(O)C1CCCN1c1ncccc1[N+](=O)[O-] (configuration not stated)	none
CC(c1ccon1)N(C)Cc1cn(C)nc1-c1cccc(Cl)c1 (configuration not stated)	none
Cn1ccs/c1=N\C(=O)Nc1ccccc1	STAT1 act 141
O=c1/c(=C/c2ccc(O)cc2)sc2n1CCCN=2	STAT1 act 139
CC(=O)Nc1ccc(NC2=C/C(=N/S(=O)(=O)c3cccs3)c3ccccc3C2=O)cc1	STAT3 blocker 65.5, STAT1 inh 90.2
Cc1cccc(N2CC(=O)N(c3cccc(C)c3)CC2=O)c1	none
COc1cc(-c2cc(=O)c3ccccc3o2)ccc1O	STAT1 act 134
O=C(Nc1ccc2c(c1)OCO2)c1ccc(Cl)s1	APP 5'UTR act 184, NF-kB expr up 9.8, STAT1 act 130
Cc1cc(N2CCOCC2)ccc1/C=C1/SC(=O)NC1=O	STAT3 act 138.0, NF-kB expr up 5.28, STAT1 act 151.7
Cc1ccccc1SCCNC(=O)CCc1ccccc1	STAT1 act 149
COc1ccc(-c2cn3cc([N+](=O)[O-])ccc3n2)cc1OC	none
